Experimental data as given in ChEMBL document CHEMBL5244270, “Selective Inhibitors of G2019S-LRRK2 Kinase Activity” (J Med Chem, 2020).

Columns and labels:
[1] = biological target: T1, Leucine-rich repeat serine/threonine-protein kinase 2 (Homo sapiens, UniProt Q5S007); test: Inhibition of N-terminal GST-fused human wild type LRRK2 using fluorescein-labeled LRRKtide as substrate preincubated for 15 mins followed by substrate addition and measured after 1 hr by TR-FRET assay
Method in brief: (§1)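 Purified truncated LRRK2, WT or G2019S, at 2 nM nominal was preincubated with inhibitor for 15 min. LRRKtide (0.4 μM) and ATP (25 μM) were then added for 1 h. The reaction was stopped with 10 mM EDTA plus 2 nM Tb-anti-pLRRKtide antibody, and TR-FRET was read. IC50 is the geometric mean of at least two independent experiments.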

[2] = biological target: T2, Leucine-rich repeat serine/threonine-protein kinase 2 (Homo sapiens, UniProt Q5S007, G2019S); test: Inhibition of N-terminal GST-fused human LRRK2 G2019S mutant using fluorescein-labeled LRRKtide as substrate preincubated for 15 mins followed by substrate addition and measured after 1 hr by TR-FRET assay; method in brief: as §1
Homo sapiens [3] = organism: Homo sapiens; test: Selectivity ratio of IC50 for inhibition of N-terminal GST-fused human wild type LRRK2 to IC50 for inhibition of N-terminal GST-fused human […] mutant; method in brief: as §1
[4] = biological target: T1, Leucine-rich repeat serine/threonine-protein kinase 2; test: Inhibition of human wild type LRRK2 expressed in HEK293 cells assessed as reduction in pSer935 phosphorylation incubated for 2 hrs by HTRF analysis; assay type: cell-based
Method in brief: (§2)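 Stably transfected HEK293 cells expressing human WT or G2019S LRRK2 were seeded at 5K/well in DMEM with 1% serum on poly-D-lysine plates. Inhibitor in DMSO was added for 2 h at 37 °C. pS935 was detected by an HTRF kit. IC50 is the geometric mean of at least two independent experiments.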

[5] = biological target: T2, Leucine-rich repeat serine/threonine-protein kinase 2; test: Inhibition of human LRRK2 G2019S mutant expressed in HEK293 cells assessed as reduction in pSer935 phosphorylation incubated for 2 hrs by HTRF analysis; assay type: cell-based; method in brief: as §2
Homo sapiens [6] = organism: Homo sapiens; test: Selectivity ratio of IC50 for inhibition of human wild type LRRK2 expressed in HEK293 cells to IC50 for inhibition of human LRRK2 G2019S mutant expressed in HEK293; assay type: cell-based
Method in brief: (§3)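 HEK293 cells stably expressing WT or G2019S LRRK2 (100 000/well, EMEM with 1% FBS) were dosed about 24 h after plating, for 2 h. They were lysed in 1% SDS Tris buffer with protease and phosphatase inhibitors, and lysates were heated at 65 °C for 10 min. pThr73-Rab10, total Rab10, pS935 and total LRRK2 were quantified by immunoblot. IC50 is the geometric mean of at least two independent experiments.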

[7] = biological target: T1, Leucine-rich repeat serine/threonine-protein kinase 2; test: Inhibition of human wild type LRRK2 expressed in HEK293 cells assessed as reduction in pS1292 phosphorylation incubated for 2 hrs by MSD analysis; assay type: cell-based
Method in brief: (§4)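 HEK293 cells stably expressing WT or G2019S LRRK2 (30−50K/well, DMEM with 1% serum) were treated for 2 h at 37 °C and lysed with phosphatase inhibitors. LRRK2 was captured on anti-LRRK2-coated MSD plates overnight at 4 °C. Detection used rabbit anti-pS1292 (1:400) and Sulfo-Tag anti-rabbit, with an electrochemiluminescence read-out. IC50 is the geometric mean of at least two independent experiments.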

[8] = biological target: T2, Leucine-rich repeat serine/threonine-protein kinase 2; test: Inhibition of human LRRK2 G2019S mutant expressed in HEK293 cells assessed as reduction in pS1292 phosphorylation incubated for 2 hrs by MSD analysis; assay type: cell-based; method in brief: as §4
Homo sapiens [9] = organism: Homo sapiens; test: Selectivity ratio of IC50 for inhibition of human wild type LRRK2 expressed in HEK293 cells assessed as reduction in pS1292 phosphorylation to IC50 for inhibition of human LRRK2 G2019S mutant expressed in HEK293 cells assessed as reduction in pS1292 phosphorylation; assay type: cell-based; method in brief: as §4
[10] = biological target: T1, Leucine-rich repeat serine/threonine-protein kinase 2; test: Inhibition of human wild type LRRK2 expressed in HEK293 cells assessed as reduction in pSer935 phosphorylation incubated for 2 hrs by immunoblotting analysis; assay type: cell-based; method in brief: as §3
[11] = biological target: T2, Leucine-rich repeat serine/threonine-protein kinase 2; test: Inhibition of human LRRK2 G2019S mutant expressed in HEK293 cells assessed as reduction in pSer935 phosphorylation incubated for 2 hrs by immunoblotting analysis; assay type: cell-based; method in brief: as §3
Homo sapiens [12] = organism: Homo sapiens; test: Selectivity ratio of IC50 for inhibition of human wild type LRRK2 expressed in HEK293 cells assessed as reduction in pSer935 phosphorylation to IC50 for inhibition of human LRRK2 G2019S mutant expressed in HEK293 cells assessed as reduction in pSer935 phosphorylation; assay type: cell-based; method in brief: as §2
[13] = biological target: T1, Leucine-rich repeat serine/threonine-protein kinase 2; test: Inhibition human wild type LRRK2 expressed in human HEK293 assessed as Rab10 substrate phosphorylation at Threonine 73 residue incubated for 2 hrs by immunoblotting analysis; assay type: cell-based; method in brief: as §3
[14] = biological target: T2, Leucine-rich repeat serine/threonine-protein kinase 2; test: Inhibition human LRRK2 G2019S mutant expressed in human HEK293 assessed as Rab10 substrate phosphorylation at Threonine 73 residue incubated for 2 hrs by immunoblotting analysis; assay type: cell-based; method in brief: as §3
Homo sapiens [15] = organism: Homo sapiens; test: Selectivity ratio of IC50 for inhibition human wild type LRRK2 expressed in human HEK293 assessed as Rab10 substrate phosphorylation at Threonine 73 residue to IC50 for inhibition of human LRRK2 G2019S mutant expressed in human HEK293 assessed as Rab10 substrate phosphorylation at Threonine 73 residue; method in brief: as §3

T1 sequence (Q5S007 whole entry, the tested form may be a part): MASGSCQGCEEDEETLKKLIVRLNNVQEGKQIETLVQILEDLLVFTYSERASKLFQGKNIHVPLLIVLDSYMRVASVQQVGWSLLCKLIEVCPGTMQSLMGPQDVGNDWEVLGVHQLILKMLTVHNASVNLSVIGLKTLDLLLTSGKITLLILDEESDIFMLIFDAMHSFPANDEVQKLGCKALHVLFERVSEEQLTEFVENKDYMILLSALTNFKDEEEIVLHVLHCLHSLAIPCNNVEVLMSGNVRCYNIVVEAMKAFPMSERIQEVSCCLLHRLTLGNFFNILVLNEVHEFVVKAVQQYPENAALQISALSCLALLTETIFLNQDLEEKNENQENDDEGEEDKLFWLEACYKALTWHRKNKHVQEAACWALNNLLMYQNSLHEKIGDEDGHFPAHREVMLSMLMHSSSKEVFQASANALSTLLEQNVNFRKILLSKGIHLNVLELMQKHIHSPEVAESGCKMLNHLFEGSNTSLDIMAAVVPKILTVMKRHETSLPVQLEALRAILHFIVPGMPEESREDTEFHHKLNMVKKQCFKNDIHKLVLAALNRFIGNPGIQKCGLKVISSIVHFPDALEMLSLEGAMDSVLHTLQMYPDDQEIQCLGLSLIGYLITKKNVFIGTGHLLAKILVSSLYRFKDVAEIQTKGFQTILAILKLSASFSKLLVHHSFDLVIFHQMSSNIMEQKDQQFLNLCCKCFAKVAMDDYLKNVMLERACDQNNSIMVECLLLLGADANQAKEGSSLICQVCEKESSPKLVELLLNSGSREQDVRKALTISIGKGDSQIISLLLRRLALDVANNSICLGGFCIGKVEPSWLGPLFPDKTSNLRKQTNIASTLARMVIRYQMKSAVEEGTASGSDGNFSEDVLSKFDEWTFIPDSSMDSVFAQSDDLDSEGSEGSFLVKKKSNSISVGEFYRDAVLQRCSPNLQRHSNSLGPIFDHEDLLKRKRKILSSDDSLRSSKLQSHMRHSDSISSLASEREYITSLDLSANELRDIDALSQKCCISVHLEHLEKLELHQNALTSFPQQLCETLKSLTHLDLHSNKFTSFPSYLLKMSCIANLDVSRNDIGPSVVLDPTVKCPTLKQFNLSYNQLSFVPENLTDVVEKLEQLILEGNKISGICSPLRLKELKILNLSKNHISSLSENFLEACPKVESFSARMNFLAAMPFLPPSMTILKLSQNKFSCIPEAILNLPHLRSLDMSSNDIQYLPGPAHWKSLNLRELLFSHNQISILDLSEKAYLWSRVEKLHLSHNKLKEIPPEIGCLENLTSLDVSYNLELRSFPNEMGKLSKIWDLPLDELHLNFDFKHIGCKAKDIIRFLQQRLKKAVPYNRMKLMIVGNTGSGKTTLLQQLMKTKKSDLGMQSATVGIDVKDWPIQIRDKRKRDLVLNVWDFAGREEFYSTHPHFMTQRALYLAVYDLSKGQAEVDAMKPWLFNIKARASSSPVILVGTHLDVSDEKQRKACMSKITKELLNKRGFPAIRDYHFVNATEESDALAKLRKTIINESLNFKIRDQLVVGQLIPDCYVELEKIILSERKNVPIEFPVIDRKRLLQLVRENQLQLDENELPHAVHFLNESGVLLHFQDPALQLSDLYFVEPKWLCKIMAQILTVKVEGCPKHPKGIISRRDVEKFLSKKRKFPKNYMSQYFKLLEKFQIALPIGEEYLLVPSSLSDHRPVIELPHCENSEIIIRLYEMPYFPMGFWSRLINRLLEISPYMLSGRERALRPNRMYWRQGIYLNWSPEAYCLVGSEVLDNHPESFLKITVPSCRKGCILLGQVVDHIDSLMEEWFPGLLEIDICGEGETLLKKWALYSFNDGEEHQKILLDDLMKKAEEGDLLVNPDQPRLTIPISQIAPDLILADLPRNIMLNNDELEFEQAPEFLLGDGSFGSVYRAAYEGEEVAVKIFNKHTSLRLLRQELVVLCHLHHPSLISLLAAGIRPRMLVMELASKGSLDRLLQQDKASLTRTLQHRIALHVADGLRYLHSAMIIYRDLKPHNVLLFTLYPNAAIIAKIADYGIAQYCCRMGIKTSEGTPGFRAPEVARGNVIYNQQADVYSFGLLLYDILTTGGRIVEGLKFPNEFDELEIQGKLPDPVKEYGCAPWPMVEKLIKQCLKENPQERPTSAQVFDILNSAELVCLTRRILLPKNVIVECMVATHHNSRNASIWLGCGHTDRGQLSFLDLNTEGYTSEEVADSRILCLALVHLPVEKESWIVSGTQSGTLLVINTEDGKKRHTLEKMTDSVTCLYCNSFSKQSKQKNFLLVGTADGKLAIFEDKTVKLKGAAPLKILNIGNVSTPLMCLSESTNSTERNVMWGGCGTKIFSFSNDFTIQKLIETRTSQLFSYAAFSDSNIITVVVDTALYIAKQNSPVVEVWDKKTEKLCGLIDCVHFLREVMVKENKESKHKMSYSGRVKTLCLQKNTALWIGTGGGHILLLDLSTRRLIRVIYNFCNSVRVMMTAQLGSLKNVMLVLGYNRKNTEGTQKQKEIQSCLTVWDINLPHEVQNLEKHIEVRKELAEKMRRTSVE
T2 sequence (Q5S007 whole entry G2019S, the tested form may be a part): as the sequence (Q5S007 whole entry, the tested form may be a part) above, with G2019S counted along it

Row | Compound | IC50 [1] | IC50 [2] | Ratio IC50 (Homo sapiens [3]) | further results
1 | CC(=O)N1C(C)=C(C(=O)Nc2ccc3[nH]ncc3c2)Cn2nnnc21 | 2540 nM | 513 nM | 5 | 
2 | CC1=C(C(=O)Nc2ccc3[nH]nc(-c4ccnc(N5CCOCC5)c4)c3c2)[C@@H](C)n2nnnc2N1C | < 0.2 nM | < 0.2 nM |  | IC50 [4]: 65 nM; IC50 [5]: 2.4 nM; Ratio IC50 (Homo sapiens [6]): 27; IC50 [7]: 20.9 nM; IC50 [8]: 1.2 nM; Ratio IC50 (Homo sapiens [9]): 18
3 | CC1=C(C(=O)Nc2ccc3[nH]cnc3c2)Cn2nnnc2N1C | > 10000 nM | > 10000 nM |  | 
4 | CC1=C(C(=O)Nc2ccc3[nH]ncc3c2)Cn2nnnc2N1c1ccccc1 | 5.7 nM | 2.6 nM | 2.2 | 
5 | CC1=C(C(=O)Nc2ccn3cnc(C)c3c2)Cn2nnnc2N1C | > 10000 nM | 1350 nM | > 7.4 | 
6 | CC1=C(C(=O)Nc2ccc3[nH]nc(Br)c3c2)Cn2nnnc2N1C | 96 nM | 2.4 nM | 40 | 
7 | CC1=C(C(=O)Nc2ccc3[nH]ncc3c2)[C@@H](C)n2nnnc2N1C | 71 nM | 1.64 nM | 43 | IC50 [4]: > 10000 nM; IC50 [5]: 189 nM; Ratio IC50 (Homo sapiens [6]): > 53; IC50 [7]: 2180 nM; IC50 [8]: 104 nM; Ratio IC50 (Homo sapiens [9]): 21
8 | CC1=C(C(=O)Nc2ccc3[nH]ncc3c2)C(C)(C)n2nnnc2N1C | 1300 nM | 12 nM | 108 | 
9 | CC1=C(C(=O)Nc2ccc3c(c2)[nH]c(=O)n3C)[C@@H](C)n2nnnc2N1C | > 10000 nM | > 10000 nM |  | 
10 | CC1=C(C(=O)Nc2ccc3c(N)nccc3c2)[C@@H](C)n2nnnc2N1C | 581 nM | 12 nM | 48 | 
11 | CC1=C(C(=O)Nc2ccc3[nH]nc(-c4nc5ccccc5[nH]4)c3c2)Cn2nnnc2N1C | 0.53 nM | < 0.2 nM | > 2.6 | IC50 [4]: 3300 nM; IC50 [5]: 21 nM; Ratio IC50 (Homo sapiens [6]): 157; IC50 [7]: 242 nM; IC50 [8]: 21 nM; Ratio IC50 (Homo sapiens [9]): 12
12 | CC1=C(C(=O)Nc2ccc3c(c2)CNC3=O)[C@@H](C)n2nnnc2N1C | 1700 nM | 32 nM | 53 | 
13 | CC1=C(C(=O)Nc2ccc3[nH]ncc3c2)Cn2nnnc2N1C | 509 nM | 32 nM | 16 | 
14 | CCN1C(C)=C(C(=O)Nc2ccc3[nH]ncc3c2)Cn2nnnc21 | 865 nM | 58 nM | 15 | 
15 | CC1=C(C(=O)N(C)c2ccc3[nH]ncc3c2)Cn2nnnc2N1C |  | > 10000 nM |  | 
16 | CC1=C(C(=O)Nc2ccc3c(c2)CC(=O)N3)Cn2nnnc2N1C | > 10000 nM | 6370 nM | > 1.6 | 
17 | CC1=C(C(=O)Nc2ccc3[nH]nc(C)c3c2)[C@@H](C)n2nnnc2N1C | 20 nM | 0.82 nM | 24 | IC50 [4]: 5220 nM; IC50 [5]: 46.1 nM; Ratio IC50 (Homo sapiens [6]): 113; IC50 [10]: 8740 nM; IC50 [11]: 106 nM; Ratio IC50 (Homo sapiens [12]): 82; IC50 [7]: 380 nM; IC50 [8]: 19 nM; Ratio IC50 (Homo sapiens [9]): 20; IC50 [13]: 9740 nM; IC50 [14]: 137 nM; Ratio IC50 (Homo sapiens [15]): 71
18 | CC1=C(C(=O)Nc2ccc3[nH]nc(-c4ccc(S(N)(=O)=O)cc4)c3c2)Cn2nnnc2N1C | 0.7 nM | < 0.2 nM | > 3.5 | 
19 | CC1=C(C(=O)Nc2ccc3[nH]nc(-c4ccnc(N5CCOCC5)c4)c3c2)Cn2nnnc2N1C | < 0.2 nM | < 0.2 nM |  | IC50 [4]: 377 nM; IC50 [5]: 8.3 nM; Ratio IC50 (Homo sapiens [6]): 45; IC50 [7]: 74.4 nM; IC50 [8]: 9.2 nM; Ratio IC50 (Homo sapiens [9]): 8
20 | CC1=C(C(=S)Nc2ccc3[nH]ncc3c2)Cn2nnnc2N1C |  | 15.3 nM | 15 | 

Row | Compound | IC50 [1] | IC50 [2] | Ratio IC50 (Homo sapiens [3]) | further results
21 | CC1=C(C(=O)Nc2ccc3[nH]nc(NC(=O)c4ccccc4)c3c2)Cn2nnnc2N1C | 108 nM | 3 nM | 35 | 
22 | CCCC(=O)Nc1n[nH]c2ccc(NC(=O)C3=C(C)N(C)c4nnnn4C3)cc12 | > 10000 nM | 1190 nM | > 8.4 | 
23 | CC1=C(C(=O)Nc2ccc3[nH]ncc3c2)Cn2nnnc2N1C(=O)N(C)C | 888 nM | 53 nM | 17 | 
24 | CC1=C(C(=O)Nc2ccc3c(c2)C(=O)NC3=O)[C@@H](C)n2nnnc2N1C | 2840 nM | 55 nM | 52 | 
25 | CC1=C(C(=O)Nc2ccc3[nH]nc(C)c3c2)C(C)(C)n2nnnc2N1C | 152 nM | 0.8 nM | 190 | 
26 | CC1=C(C(=O)Nc2ccc3[nH]nc(C(N)=O)c3c2)Cn2nnnc2N1C | 125 nM | 6 nM | 21 | 
27 | CC1=C(C(=O)Nc2ccc3[nH]ncc3c2)Cn2nnnc2N1CCN1CCOCC1 | 6130 nM | 4650 nM | 1.3 | 
28 | CC1=C(C(=O)Nc2ccc3[nH]nc(-c4ccnc(N5CCOCC5)c4)c3c2)[C@H](C)n2nnnc2N1C | 1 nM | < 0.2 nM | > 5 | 
29 | CC1=C(C(=O)Nc2ccc3[nH]nc(-c4cc(N5CCOCC5)ncn4)c3c2)Cn2nnnc2N1C | 0.88 nM | 0.4 nM | 2.2 | 
30 | CC1=C(C(=O)Nc2ccc3[nH]cc(C)c3c2)Cn2nnnc2N1C | > 10000 nM | > 10000 nM |  | 
31 | CC1=C(C(=O)Nc2ccc3[nH]c(=O)n(C)c3c2)[C@@H](C)n2nnnc2N1C | 2870 nM | 58 nM | 49.7 | 
32 | CC1=C(C(=O)Nc2ccc3[nH]c(=O)[nH]c3c2)Cn2nnnc2N1C | > 8600 nM | 240 nM | > 36 | 
33 | CN1C=C(C(=O)Nc2ccc3[nH]ncc3c2)Cn2nnnc21 | > 10000 nM | > 10000 nM |  | 
34 | CCC1=C(C(=O)Nc2ccc3[nH]ncc3c2)Cn2nnnc2N1C | 534 nM | 244 nM | 2.2 | 
35 | CC1=C(C(=O)Nc2ccc3[nH]ncc3c2)[C@H](C)n2nnnc2N1C | 302 nM | 94 nM | 3.2 | 
36 | CC1=C(C(=O)Nc2ccc3[nH]nc(-c4ccncc4)c3c2)Cn2nnnc2N1C | 9 nM | 0.44 nM | 20 | 
37 | CC1=C(C(=O)Nc2ccc3cnc(C)n3c2)Cn2nnnc2N1C | > 10000 nM | 3120 nM | > 3.2 | 
38 | CC1=C(C(=O)Nc2ccc3[nH]nc(C)c3c2)[C@H](C)n2nnnc2N1C | 1220 nM | 51 nM | 24 | 
39 | CC1=C(C(=O)Nc2ccc3[nH]nc(C)c3c2)Cn2nnnc2N1C | 121 nM | 10 nM | 12 | 
40 | CC1=C(C(=O)Nc2ccc3[nH]nc(-c4ccncc4)c3c2)[C@@H](C)n2nnnc2N1C | < 0.2 nM | < 0.2 nM |  | IC50 [4]: 1140 nM; IC50 [5]: 14.7 nM; Ratio IC50 (Homo sapiens [6]): 78; IC50 [7]: 272 nM; IC50 [8]: 12.1 nM; Ratio IC50 (Homo sapiens [9]): 22
